# Test results reported in ChEMBL document CHEMBL2311311, “Synthesis and in vitro activity of 1,2,4-triazole-ciprofloxacin hybrids against drug-susceptible and drug-resistant bacteria” (Eur J Med Chem, 2013).
# Key:
# Micrococcus luteus [1] = test: Antimicrobial activity against Micrococcus luteus ATCC 10240 by broth microdilution method; assay type: functional
# Outline: (§1)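 Inocula were saline (0.85% NaCl) suspensions at 0.5 McFarland (150 × 10⁶ CFU/mL). Compounds were first screened by agar dilution on Mueller-Hinton agar, and active ones then went to broth microdilution. MIC is the lowest concentration inhibiting growth. The negative control was medium containing DMSO at the final concentration, without compound.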
# Bacillus cereus = test: Antimicrobial activity against Bacillus cereus ATCC 10876 by broth microdilution method; assay type: functional; outline: as §1
# Bacillus subtilis = test: Antimicrobial activity against Bacillus subtilis ATCC 6633 by broth microdilution method; assay type: functional; outline: as §1
# [2] = tested on: Staphylococcus epidermidis; test: Antimicrobial activity against Staphylococcus epidermidis ATCC 12228 by broth microdilution method; assay type: functional; outline: as §1
# Staphylococcus aureus [3] = test: Antimicrobial activity against Staphylococcus aureus ATCC 25923 by broth microdilution method; assay type: functional; outline: as §1
# HEK293 = test: Cytotoxicity against HEK293 cells after 48 hrs by MTT assay; assay type: cell-based; conditions: Homo sapiens, HEK293, 48 h
# Outline: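 HEK-293 cells were seeded at 3 × 10⁵ cells/well and pre-incubated 24 h at 37 °C under 5% CO₂. Compounds came from 50 mg/mL DMSO stocks diluted in medium with 2% FBS, at final concentrations of 2–500. Exposure was 48 h at 37 °C with MTT formazan read on a plate reader. EC50 is growth inhibition relative to control cells, given as mean ± SD of three independent experiments.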
# Micrococcus luteus [4] = test: Ratio of ciprofloxacin MIC to compound MIC for Micrococcus luteus ATCC 10240 by broth microdilution method; assay type: functional
# Staphylococcus aureus [5] = test: Ratio of MBC to MIC for methicillin-resistant Staphylococcus aureus 14001 by broth microdilution method; assay type: functional
# Outline: (§2)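 Inoculum in sterile saline (0.85% NaCl), adjusted to 0.5 McFarland (150 × 10⁶ CFU/mL). Compounds first screened by agar dilution on Mueller-Hinton agar, then titrated by broth microdilution. Medium with DMSO at the final concentration and no compound served as negative control. MIC is the lowest concentration inhibiting growth. MBC is the lowest concentration giving >99.9% reduction in CFU of the initial inoculum.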
# Staphylococcus aureus [6] = test: Antimicrobial activity against methicillin-resistant Staphylococcus aureus 14001 by broth microdilution method; assay type: functional; outline: as §2
# Proteus mirabilis = test: Antimicrobial activity against Proteus mirabilis ATCC 12453 by broth microdilution method; assay type: functional; outline: as §1
# Pseudomonas aeruginosa [7] = test: Antimicrobial activity against Pseudomonas aeruginosa ATCC 9027 by broth microdilution method; assay type: functional; outline: as §1
# Escherichia coli = test: Antimicrobial activity against Escherichia coli ATCC 25922 by broth microdilution method; assay type: functional; outline: as §1
# Pseudomonas aeruginosa [8] = test: Ratio of ciprofloxacin MIC to compound MIC for Pseudomonas aeruginosa ATCC 9027 by broth microdilution method; assay type: functional
# Staphylococcus aureus [9] = test: Ratio of ciprofloxacin MIC to compound MIC for Staphylococcus aureus ATCC 25923 by broth microdilution method; assay type: functional
# [10] = Selectivity ratio of EC50 for HEK293 cells to MIC for methicillin-resistant Staphylococcus aureus 14001; assay type: functional
# Outline: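 HEK-293 cells grown at 37 °C in humidified 5% CO₂ with penicillin and […] streptomycin. Seeded at 3 × 10⁵ cells/well for 24 h. Compounds (50 mg/mL DMSO stock) were diluted in medium with 2% FBS to final 2–500 µg/mL and applied for 48 h at 37 °C. Read-out was MTT formazan. EC50 was taken relative to control-cell growth, mean ± SD of three independent experiments, then divided by the MRSA MIC.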
# Staphylococcus aureus [11] = test: Ratio of vancomycin MIC to compound MIC for methicillin-resistant Staphylococcus aureus 14001 by broth microdilution method; assay type: functional; outline: as §2
# Staphylococcus aureus [12] = test: Ratio of ciprofloxacin MIC to compound MIC for methicillin-resistant Staphylococcus aureus 14001 by broth microdilution method; assay type: functional; outline: as §2
SMILES,MIC (Micrococcus luteus [1]) [µM],MIC (Bacillus cereus) [µM],MIC (Bacillus subtilis) [µM],MIC [2] [µM],MIC (Staphylococcus aureus [3]) [µM],EC50 (HEK293) [µM],Ratio (Micrococcus luteus [4]),Ratio (Staphylococcus aureus [5]),MBC (Staphylococcus aureus [6]) [µM],MIC (Staphylococcus aureus [6]) [µM],MIC (Proteus mirabilis) [µM],MIC (Pseudomonas aeruginosa [7]) [µM],MIC (Escherichia coli) [µM],Ratio (Pseudomonas aeruginosa [8]),Ratio (Staphylococcus aureus [9]),Ratio [10],Ratio (Staphylococcus aureus [11]),Ratio (Staphylococcus aureus [12])
CCn1c(-c2cccc(Cl)c2)nn(CN2CCN(c3cc4c(cc3F)c(=O)c(C(=O)O)cn4C3CC3)CC2)c1=S,0.84,0.2,0.1,0.84,0.84,39.7,7.5,2,0.84,0.41,0.051,0.41,0.051,–,–,–,–,–
CCCCn1c(-c2cccc(Cl)c2)nn(CN2CCN(c3cc4c(cc3F)c(=O)c(C(=O)O)cn4C3CC3)CC2)c1=S,6.4,0.39,0.2,1.6,3.19,–,–,1,1.6,1.6,0.098,0.8,0.098,–,–,–,–,–
CCCCCCn1c(-c2cccc(Cl)c2)nn(CN2CCN(c3cc4c(cc3F)c(=O)c(C(=O)O)cn4C3CC3)CC2)c1=S,3.05,0.77,0.19,1.53,1.53,–,–,2,3.05,1.53,0.19,0.77,0.047,–,–,–,–,–
O=C(O)c1cn(C2CC2)c2cc(N3CCN(Cn4nc(-c5cccc(O)c5)n(-c5cccc([N+](=O)[O-])c5)c4=S)CC3)c(F)cc2c1=O,1.49,0.18,0.18,0.74,0.74,–,–,2,0.74,0.36,0.023,0.18,0.023,4,–,–,–,–
O=C(O)c1cn(C2CC2)c2cc(N3CCN(Cn4nc(-c5cccc(O)c5)n(-c5cccc(I)c5)c4=S)CC3)c(F)cc2c1=O,1.33,0.16,0.32,0.66,0.66,–,–,1,0.66,0.66,0.041,0.081,0.041,8,–,–,–,–
O=C(O)c1cn(C2CC2)c2cc(N3CCN(Cn4nc(-c5cccc(O)c5)n(-c5ccc(Cl)cc5Cl)c4=S)CC3)c(F)cc2c1=O,1.44,0.18,0.18,0.35,0.35,–,–,2,0.71,0.35,0.022,0.088,0.044,8,8.5,–,–,–
O=C(O)c1cn(C2CC2)c2cc(N3CCN(Cn4nc(-c5cccc(O)c5)n(-c5cc(Cl)cc(Cl)c5)c4=S)CC3)c(F)cc2c1=O,1.44,0.18,0.18,0.35,0.72,53,–,4,0.35,0.088,0.044,0.088,0.022,8,–,600,8,17
O=C(O)c1cn(C2CC2)c2cc(N3CCN(Cn4ncn(-c5cccc(I)c5)c4=S)CC3)c(F)cc2c1=O,24.2,3.02,0.37,6.05,12.1,–,–,2,12.1,6.05,0.18,1.52,0.093,–,–,–,–,–
Cc1nn(CN2CCN(c3cc4c(cc3F)c(=O)c(C(=O)O)cn4C3CC3)CC2)c(=S)n1-c1cccc(I)c1,94.6,1.48,1.48,23.7,23.7,–,–,1,23.7,23.7,0.74,2.95,0.36,–,–,–,–,–
CCCc1nn(CN2CCN(c3cc4c(cc3F)c(=O)c(C(=O)O)cn4C3CC3)CC2)c(=S)n1-c1cccc(I)c1,182,22.7,5.68,90.8,90.8,–,–,1,182,182,2.83,22.7,0.71,–,–,–,–,–
COc1ccc(-n2c(-c3cccc(Cl)c3)nn(CN3CCN(c4cc5c(cc4F)c(=O)c(C(=O)O)cn5C4CC4)CC3)c2=S)cc1,2.95,0.36,0.09,1.48,1.48,–,–,1,0.74,0.74,0.023,0.36,0.023,–,–,–,–,–
O=C(O)c1cn(C2CC2)c2cc(N3CCN(Cn4nc(-c5cccc(Cl)c5)n(-c5ccc(Br)cc5)c4=S)CC3)c(F)cc2c1=O,10.1,1.38,0.34,5.51,5.51,–,–,2,5.51,2.76,0.17,1.38,0.084,–,–,–,–,–
O=C(O)c1cn(C2CC2)c2cc(N3CCN(Cn4nc(-c5cccc(Cl)c5)n(-c5cccc(I)c5)c4=S)CC3)c(F)cc2c1=O,2.58,0.16,0.04,1.29,1.29,–,–,8,5.16,0.64,0.04,0.16,0.02,–,–,–,–,–
O=C(O)c1cn(C2CC2)c2cc(N3CCN(Cn4nc(-c5cccc(Cl)c5)n(-c5ccc(I)cc5)c4=S)CC3)c(F)cc2c1=O,10.3,1.29,0.32,5.16,5.16,–,–,2,5.16,2.58,0.16,1.29,0.08,–,–,–,–,–
O=C(O)c1cn(C2CC2)c2cc(N3CCN(Cn4nc(-c5cccc(Cl)c5)n(-c5ccc(F)cc5F)c4=S)CC3)c(F)cc2c1=O,2.92,0.18,0.09,0.73,0.73,–,–,1,0.73,0.73,0.022,0.36,0.022,–,–,–,–,–
O=C(O)c1cn(C2CC2)c2cc(N3CCN(Cn4nc(-c5cccc(Cl)c5)n(-c5ccc(Cl)cc5Cl)c4=S)CC3)c(F)cc2c1=O,2.78,0.17,0.043,0.7,1.4,–,–,64,44.6,0.7,0.043,0.17,0.043,–,–,–,–,–
O=C(O)c1cn(C2CC2)c2cc(N3CCN(Cn4nc(-c5cccc(Cl)c5)n(-c5cc(Cl)cc(Cl)c5)c4=S)CC3)c(F)cc2c1=O,44.6,5.58,1.4,22.3,22.3,–,–,2,44.6,22.3,0.7,11.2,0.7,–,–,–,–,–
Cn1c(-c2cccc(Cl)c2)nn(CN2CCN(c3cc4c(cc3F)c(=O)c(C(=O)O)cn4C3CC3)CC2)c1=S,1.72,0.21,0.053,0.86,0.86,–,–,2,0.86,0.42,0.053,0.1,0.053,–,–,–,–,–
O=C(O)c1cn(C2CC2)c2cc(N3CCNCC3)c(F)cc2c1=O [CIPROFLOXACIN],5.88,0.36,0.09,1.48,2.96,–,–,4,5.92,1.48,0.045,0.72,0.024,–,–,–,–,–
CN[C@H](CC(C)C)C(=O)N[C@H]1C(=O)N[C@@H](CC(N)=O)C(=O)N[C@H]2C(=O)N[C@H]3C(=O)N[C@H](C(=O)N[C@H](C(=O)O)c4cc(O)cc(O)c4-c4cc3ccc4O)[C@H](O)c3ccc(c(Cl)c3)Oc3cc2cc(c3O[C@@H]2O[C@H](CO)[C@@H](O)[C@H](O)[C@H]2O[C@H]2C[C@](C)(N)[C@H](O)[C@H](C)O2)Oc2ccc(cc2Cl)[C@H]1O [VANCOMYCIN],–,–,–,–,–,–,–,–,2.7,0.68,–,–,–,–,–,–,–,–
